This is an account of results in ChEMBL document CHEMBL3826943, “Design, synthesis and evaluation of 6-aryl-indenoisoquinolone derivatives dual targeting ERα and VEGFR-2 as anti-breast cancer agents” (Eur J Med Chem, 2016).

Active and inactive are the calls of the source. The calls are words filed in the database; no cut-off is given here.

In one assay the test system is Ishikawa. In words: Antiproliferative activity against human Ishikawa cells incubated for 48 hrs by MTT assay. The assay is classed as functional, cell-based. An outline of the steps:
(§1)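 Cells kept in RPMI1640 with 10% FBS, penicillin/streptomycin, 37 °C, 5% CO2. Seeded at 1×10^5/mL, allowed 24 h, then exposed to compound at 1×10^-4, 1×10^-5, 1×10^-6 and 1×10^-7 mol/L for 48 h; controls got medium with 1% DMSO. MTT added for 4 h in the dark, formazan dissolved in DMSO, absorbance at 490 nm used for IC50.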
For orientation: Tetrazolium dyes change colour on reduction, which living cells bring about.

In another assay the test system is MDA-MB-231. In words: Antiproliferative activity against human MDA-MB-231 cells incubated for 48 hrs by MTT assay. In kind it is functional, cell-based. Particulars: MDA-MB-231, 48 h. An outline of the steps: as §1
The next assay has as its system MCF7. In words: Antiproliferative activity against human MCF7 cells incubated for 48 hrs by MTT assay. In kind it is functional, cell-based. Particulars: MCF7, 48 h. An outline of the steps: as §1
Another assay concerns the target T1, Estrogen receptor (Homo sapiens, UniProt P03372).
T1 sequence (P03372 whole entry): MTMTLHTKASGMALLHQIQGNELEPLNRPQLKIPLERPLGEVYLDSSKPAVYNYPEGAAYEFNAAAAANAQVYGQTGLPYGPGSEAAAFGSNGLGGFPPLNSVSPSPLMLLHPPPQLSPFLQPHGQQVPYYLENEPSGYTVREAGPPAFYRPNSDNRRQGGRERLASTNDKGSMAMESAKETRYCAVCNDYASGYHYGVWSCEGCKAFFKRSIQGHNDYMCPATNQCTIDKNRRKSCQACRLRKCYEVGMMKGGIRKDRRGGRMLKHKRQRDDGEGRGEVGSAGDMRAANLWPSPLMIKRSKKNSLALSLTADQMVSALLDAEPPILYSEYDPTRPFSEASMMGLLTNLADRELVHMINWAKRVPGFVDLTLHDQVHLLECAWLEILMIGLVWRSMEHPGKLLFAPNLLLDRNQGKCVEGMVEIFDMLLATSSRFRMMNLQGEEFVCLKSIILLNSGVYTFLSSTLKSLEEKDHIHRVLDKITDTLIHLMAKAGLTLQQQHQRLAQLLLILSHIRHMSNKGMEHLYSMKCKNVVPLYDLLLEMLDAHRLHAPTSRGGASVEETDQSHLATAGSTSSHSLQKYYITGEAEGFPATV
In words: Displacement of fluorescein-labeled estrogen ligand from recombinant ER-alpha (unknown origin) incubated for 2 hrs by fluorescence polarization assay. (Fluorescence polarisation rises when a labelled molecule tumbles more slowly, as on binding a larger partner.)

Assay [1] concerns the target T2, Vascular endothelial growth factor receptor 2 (Homo sapiens, UniProt P35968).
The next assay deals with HUVEC. In words: Antiangiogenic activity in HUVEC assessed as inhibition of cell proliferation incubated for 48 hrs by MTT assay. The assay is classed as functional, cell-based. Particulars: Homo sapiens. In outline:
as §1

Assay [2] addresses T2, Vascular endothelial growth factor receptor 2. The conditions noted are these: HUVEC, at 1 µM.
Assay [3] shares this target. The conditions noted are these: MCF7, at 1 µM.
Assay [4] has the same target. In words: Inhibition of VEGFR2 in HUVEC assessed as reduction in expression of phosphorylated VEGFR2 incubated for 24 hrs by Western blot analysis. The assay is classed as cell-based. An outline of the steps:
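HUVEC treated 24 h, washed with PBS, lysed on ice in Tris/SDS/glycerol/β-mercaptoethanol buffer. Protein measured by BCA, equal amounts run on 12% SDS-PAGE, semi-dry transfer to PVDF. Primary antibodies (p-VEGFR-2, VEGFR-2) overnight at 4 °C, HRP secondary 1 h at 37 °C, ECL detection. Phosphorylation rate by densitometry, mean ± SD, n=3.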
In general terms: In western blotting, separated proteins are transferred to a membrane and probed.

For assay [5] the target is unchanged. Particulars: MCF7, at 1 µM. The source holds these as a separate data set.
Assay [6] shares this target. In words: Inhibition of VEGFR2 in human MCF7 cells assessed as reduction in expression of phosphorylated VEGFR2 at 0.25 to 1 uM incubated for 24 hrs by Western blot analysis. The assay is classed as cell-based. In outline:
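MCF-7 cells treated 24 h, lysed on ice, protein quantified by BCA, equal loads separated on 12% SDS-PAGE and blotted to PVDF. Probed for p-VEGFR-2 and total VEGFR-2 overnight at 4 °C, HRP secondary 1 h at 37 °C, chemiluminescence on film. VEGFR-2 phosphorylation rate by densitometry, mean ± SD (n=3).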

T2 sequence (P35968 whole entry): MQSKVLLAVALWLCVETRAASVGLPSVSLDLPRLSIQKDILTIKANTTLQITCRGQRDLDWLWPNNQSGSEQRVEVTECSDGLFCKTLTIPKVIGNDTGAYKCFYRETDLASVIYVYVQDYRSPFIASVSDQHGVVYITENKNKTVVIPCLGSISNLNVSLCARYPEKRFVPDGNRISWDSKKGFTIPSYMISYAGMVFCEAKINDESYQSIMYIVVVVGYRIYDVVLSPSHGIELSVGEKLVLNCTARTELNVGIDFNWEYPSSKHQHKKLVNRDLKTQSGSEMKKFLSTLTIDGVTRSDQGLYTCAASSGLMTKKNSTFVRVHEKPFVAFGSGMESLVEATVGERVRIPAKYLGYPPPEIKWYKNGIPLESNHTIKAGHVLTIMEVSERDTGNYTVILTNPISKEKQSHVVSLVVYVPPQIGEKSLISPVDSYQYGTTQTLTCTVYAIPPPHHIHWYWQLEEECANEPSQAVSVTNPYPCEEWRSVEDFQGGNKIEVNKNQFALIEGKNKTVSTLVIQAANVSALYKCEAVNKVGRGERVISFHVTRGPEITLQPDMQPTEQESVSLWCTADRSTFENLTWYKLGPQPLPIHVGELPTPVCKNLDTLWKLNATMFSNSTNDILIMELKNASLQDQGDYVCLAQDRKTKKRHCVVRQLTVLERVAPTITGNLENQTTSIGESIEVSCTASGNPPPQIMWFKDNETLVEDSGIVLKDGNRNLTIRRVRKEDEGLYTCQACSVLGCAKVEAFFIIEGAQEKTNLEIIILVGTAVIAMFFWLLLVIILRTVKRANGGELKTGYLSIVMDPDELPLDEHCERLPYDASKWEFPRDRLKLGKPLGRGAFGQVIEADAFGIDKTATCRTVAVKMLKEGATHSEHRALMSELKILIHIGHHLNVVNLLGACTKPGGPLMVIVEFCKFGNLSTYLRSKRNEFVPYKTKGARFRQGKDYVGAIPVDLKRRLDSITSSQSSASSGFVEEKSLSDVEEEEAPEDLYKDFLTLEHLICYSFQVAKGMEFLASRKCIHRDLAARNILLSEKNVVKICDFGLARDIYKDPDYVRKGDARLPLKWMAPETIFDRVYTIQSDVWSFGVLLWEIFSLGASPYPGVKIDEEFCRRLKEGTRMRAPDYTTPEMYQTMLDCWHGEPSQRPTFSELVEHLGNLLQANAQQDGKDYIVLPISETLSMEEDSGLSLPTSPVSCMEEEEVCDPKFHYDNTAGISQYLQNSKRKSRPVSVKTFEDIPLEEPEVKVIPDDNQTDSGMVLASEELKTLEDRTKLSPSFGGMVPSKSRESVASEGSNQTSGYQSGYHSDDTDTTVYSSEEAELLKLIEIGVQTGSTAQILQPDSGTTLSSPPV

Regarding `COc1ccc2c(c1)C(=O)c1c-2n(-c2ccc(OCCN3CCCC3)cc2)c(=O)c2cc(OC)ccc12`, the IC50 was 8.7 µM in the assay with Ishikawa; 700 nM with MDA-MB-231; 700 nM in the assay with MCF7; 17.7 µM at Estrogen receptor; “Not Active” in assay [1]; above 100 µM in the assay on HUVEC.

As to `CCN(CC)CCOc1ccc(-n2c3c(c4ccc(OC)cc4c2=O)C(=O)c2cc(OC)ccc2-3)cc1`, the IC50 with Ishikawa worked out at 6.7 µM; in the assay with MDA-MB-231, 1300 nM; in the assay on MCF7 it was 700 nM; on Estrogen receptor, 18.7 µM; in assay [1] (read-out: IC50), 1030 nM; in the assay with HUVEC it was 11.4 µM.

For `CCN(CC)CCNC(=O)c1c(C)[nH]c(/C=C2\C(=O)Nc3ccc(F)cc32)c1C` [SUNITINIB], the IC50 in the assay on HUVEC came to 0.8 µM.

For `COc1ccc2c(c1)C(=O)c1c-2n(-c2ccc(OCCCN3CCOCC3)cc2)c(=O)c2cc(OC)ccc12`, the IC50 with Ishikawa is above 100 µM; in the assay on MDA-MB-231 it was above 100000 nM; in the assay with MCF7, above 100000 nM; at Estrogen receptor, above 100 µM; in assay [1], “Not Active”; in the assay with HUVEC, above 100 µM.

In the case of `CCN(CC)CCOc1ccc(-n2c3c(c4ccc(O)cc4c2=O)C(=O)c2cc(O)ccc2-3)cc1`, the IC50 with Ishikawa was 4 µM; in the assay with MDA-MB-231 it was 1000 nM; in the assay with MCF7, 800 nM; at Estrogen receptor, 6.7 µM; in assay [1] (read-out: IC50), 120 nM; in the assay with HUVEC, 1.8 µM.

As to `CN1CCN(CCOc2ccc(-n3c4c(c5ccc(O)cc5c3=O)C(=O)c3cc(O)ccc3-4)cc2)CC1`, the IC50 was 6.1 µM in the assay on Ishikawa; 4100 nM in the assay with MDA-MB-231; 2500 nM in the assay with MCF7; 10.6 µM on Estrogen receptor; “Not Active” in [1]; 1.1 µM with HUVEC.

Turning to `COc1ccc2c(c1)C(=O)c1c-2n(-c2ccc(OCCCN3CCN(C)CC3)cc2)c(=O)c2cc(OC)ccc12`, the IC50 is above 100 µM in the assay with Ishikawa; above 100000 nM with MDA-MB-231; above 100000 nM in the assay with MCF7; 35.2 µM at Estrogen receptor; “Not Active” in assay [1]; above 100 µM in the assay on HUVEC.

Regarding `CCN(CC)CCCOc1ccc(-n2c3c(c4ccc(OC)cc4c2=O)C(=O)c2cc(OC)ccc2-3)cc1`, the IC50 with Ishikawa was 4.1 µM; in the assay with MDA-MB-231, 1500 nM; in the assay with MCF7, 2300 nM; at Estrogen receptor, 39.8 µM; in assay [1] it was “Not Active”; in the assay on HUVEC it was 16 µM.

Take `CC/C(=C(\c1ccccc1)c1ccc(OCCN(C)C)cc1)c1ccccc1` [TAMOXIFEN]: the figures for the IC50 in the assay on Ishikawa, in the assay with MDA-MB-231 and in the assay with MCF7 were 6 µM, 13900 nM and 5300 nM, respectively.

Turning to `COc1ccc2c(c1)C(=O)c1c-2n(-c2ccc(OCCN3CCN(C)CC3)cc2)c(=O)c2cc(OC)ccc12`, the IC50 was 10.9 µM in the assay with Ishikawa; above 100000 nM in the assay with MDA-MB-231; 1100 nM with MCF7; 23.3 µM on Estrogen receptor; “Not Active” in [1]; 12 µM in the assay with HUVEC.

`COc1ccc2c(c1)C(=O)c1c-2n(-c2ccc(OCCCN3CCCCC3)cc2)c(=O)c2cc(OC)ccc12`: the IC50 was 4.5 µM in the assay on Ishikawa; 21700 nM in the assay with MDA-MB-231; 7800 nM with MCF7; 38.3 µM on Estrogen receptor; “Not Active” in assay [1]; above 100 µM in the assay on HUVEC.

With `COc1ccc2c(c1)C(=O)c1c-2n(-c2ccc(OCCN3CCOCC3)cc2)c(=O)c2cc(OC)ccc12`, the IC50 in the assay with Ishikawa was above 100 µM; with MDA-MB-231, above 100000 nM; with MCF7, above 100000 nM; at Estrogen receptor it was above 100 µM; in assay [1], “Not Active”; in the assay with HUVEC it was above 100 µM.

Take `O=C1c2cc(O)ccc2-c2c1c1ccc(O)cc1c(=O)n2-c1ccc(OCCN2CCCC2)cc1`: the inhibition result in assay [2], in assay [3], in assay [5] and in [6] was “Active” throughout. Also, the IC50 in the assay with Ishikawa worked out at 8.2 µM; in the assay with MDA-MB-231, 500 nM; in the assay on MCF7 it was 1200 nM; on Estrogen receptor, 7.2 µM; in [1] (read-out: IC50), 99 nM; in the assay with HUVEC, 0.8 µM. The inhibition result in assay [4] was “Dose-dependent effect”.

With `COc1ccc2c(c1)C(=O)c1c-2n(-c2ccc(OCCN3CCCCC3)cc2)c(=O)c2cc(OC)ccc12`, the IC50 with Ishikawa was 9.6 µM; in the assay on MDA-MB-231, 2800 nM; with MCF7, 300 nM; on Estrogen receptor, 24.9 µM; in assay [1], “Not Active”; with HUVEC it was above 100 µM.

Consider `O=C1c2cc(O)ccc2-c2c1c1ccc(O)cc1c(=O)n2-c1ccc(OCCN2CCCCC2)cc1`, for which the IC50 in the assay on Ishikawa was 4.3 µM; with MDA-MB-231, 800 nM; in the assay on MCF7 it was 1100 nM; at Estrogen receptor, 3.4 µM; in [1] (read-out: IC50) it was 250 nM; with HUVEC, 1.3 µM.

Turning to `COc1ccc2c(c1)C(=O)c1c-2n(-c2ccc(OCCCN(C)C)cc2)c(=O)c2cc(OC)ccc12`, the IC50 is 9.6 µM with Ishikawa; 600 nM in the assay on MDA-MB-231; 1400 nM in the assay on MCF7; 39.4 µM on Estrogen receptor; “Not Active” in assay [1]; 25 µM in the assay on HUVEC.

`CN(C)CCOc1ccc(-n2c3c(c4ccc(O)cc4c2=O)C(=O)c2cc(O)ccc2-3)cc1`: the half-inhibitory concentration (IC50) with Ishikawa worked out at 5.1 µM; in the assay with MDA-MB-231 it was 3300 nM; in the assay on MCF7 it was 3800 nM; on Estrogen receptor, 7.6 µM; in assay [1] (read-out: IC50) it was 330 nM; with HUVEC, 4.6 µM.

In the case of `O=C1c2cc(O)ccc2-c2c1c1ccc(O)cc1c(=O)n2-c1ccc(OCCN2CCOCC2)cc1`, the IC50 in the assay with Ishikawa was above 100 µM; with MDA-MB-231, above 100000 nM; in the assay on MCF7 it was above 100000 nM; on Estrogen receptor it was 19.8 µM; in assay [1], “Not Active”; with HUVEC, above 100 µM.

`COc1ccc2c(c1)C(=O)c1c-2n(-c2ccc(OCCCN3CCCC3)cc2)c(=O)c2cc(OC)ccc12`: the IC50 in the assay with Ishikawa was 12.8 µM; with MDA-MB-231 it was 3000 nM; in the assay on MCF7, 3200 nM; on Estrogen receptor, 40.3 µM; in [1] it was “Not Active”; with HUVEC, 5.1 µM.

Take `COc1ccc2c(c1)C(=O)c1c-2n(-c2ccc(OCCN(C)C)cc2)c(=O)c2cc(OC)ccc12`: the IC50 with Ishikawa was determined as 10.6 µM; in the assay with MDA-MB-231, 1100 nM; in the assay on MCF7 it was 1100 nM; at Estrogen receptor, 24.4 µM; in assay [1] (read-out: IC50) it was 3900 nM; in the assay on HUVEC, 35.6 µM.

For orientation: IC50 means the midpoint of a concentration-inhibition curve.
